Source: PMC4806784 (Investigational new drugs, 2015)
Like-named read-outs stand apart in the source and are kept apart here.

Type: in vivo, human
Conditions: for AUC(0-t) / Cmax / Tmax / half-life / concentration at 12 h: plasma; for Tmax: median (range); for concentration at 12 h: C12h
Procedure, shortened: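 Test compound was given as oral capsules with […] water after a 2-h fast, BID Q12hr, 3–6 patients per dose level. Docetaxel 60 mg/m2 was a 1-h IV infusion 2 h beforehand. […] was sampled on Cycle 1 Day 1 (predose, 0.5–24 h after dose 1) and Day 2 (predose, 0.5–44 h after dose 4). Analysis was non-compartmental, with AUC by linear-up/log-down trapezoidal method and Cmax/Tmax by inspection.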

O=C(O)[C@]1(Cc2cccc(Nc3nccs3)n2)CC[C@@H](Oc2cccc(Cl)c2F)CC1 [MK-5108]
mean target trough concentration of 2 μM (Panel 2 (CT with docetaxel), any tested dose level): not achieved | dose proportionality of AUC0-12h and Cmax (following the first dose): less than dose proportionally | dose proportionality of AUC0-12h and Cmax (following the fourth dose, 100 to 1800 mg (Q12hr)): roughly dose proportionally | dose proportionality of serum concentration at 12 hours post dose (trough) (human, in vivo): roughly dose proportionally | shape of mean plasma concentration decline (human, in vivo): biphasic decline | AUC(0-t) (human, iv, 60 mg/m2, AUC0-12h, 100 mg/day, Panel 2 (CT, docetaxel 60 mg/m^2 IV), Dose 1): 7.9 ± 2 µM·h | AUC(0-t) (human, iv, 60 mg/m2, AUC0-12h, 100 mg/day, Panel 2 (CT, docetaxel 60 mg/m^2 IV), Dose 4): 10.8 ± 3.3 µM·h | AUC(0-t) (human, iv, 60 mg/m2, AUC0-12h, 150 mg/day, Panel 2 (CT, docetaxel 60 mg/m^2 IV), Dose 1): 15 ± 9.2 µM·h | AUC(0-t) (human, iv, 60 mg/m2, AUC0-12h, 150 mg/day, Panel 2 (CT, docetaxel 60 mg/m^2 IV), Dose 4): 16.4 ± 8.9 µM·h | AUC(0-t) (human, iv, 60 mg/m2, AUC0-12h, 225 mg/day, Panel 2 (CT, docetaxel 60 mg/m^2 IV), Dose 1): 18.5 ± 6.2 µM·h | AUC(0-t) (human, iv, 60 mg/m2, AUC0-12h, 225 mg/day, Panel 2 (CT, docetaxel 60 mg/m^2 IV), Dose 4): 23.4 ± 8.8 µM·h | Cmax (human, iv, 60 mg/m2, Cmax, 100 mg/day, Panel 2 (CT, docetaxel 60 mg/m^2 IV), Dose 1): 2300 ± 1200 nM | Cmax (human, iv, 60 mg/m2, Cmax, 100 mg/day, Panel 2 (CT, docetaxel 60 mg/m^2 IV), Dose 4): 2200 ± 1000 nM | Cmax (human, iv, 60 mg/m2, Cmax, 150 mg/day, Panel 2 (CT, docetaxel 60 mg/m^2 IV), Dose 1): 3500 ± 2000 nM | Cmax (human, iv, 60 mg/m2, Cmax, 150 mg/day, Panel 2 (CT, docetaxel 60 mg/m^2 IV), Dose 4): 3200 ± 1700 nM | Cmax (human, iv, 60 mg/m2, Cmax, 225 mg/day, Panel 2 (CT, docetaxel 60 mg/m^2 IV), Dose 1): 5000 ± 800 nM | Cmax (human, iv, 60 mg/m2, Cmax, 225 mg/day, Panel 2 (CT, docetaxel 60 mg/m^2 IV), Dose 4): 5300 ± 1700 nM | Tmax (human, iv, 60 mg/m2, Tmax, 100 mg/day, Panel 2 (CT, docetaxel 60 mg/m^2 IV), Dose 1): 2 h | Tmax (human, iv, 60 mg/m2, Tmax, 100 mg/day, Panel 2 (CT, docetaxel 60 mg/m^2 IV), Dose 4): 4 h | Tmax (human, iv, 60 mg/m2, Tmax, 150 mg/day, Panel 2 (CT, docetaxel 60 mg/m^2 IV), Dose 1): 3.5 h | Tmax (human, iv, 60 mg/m2, Tmax, 150 mg/day, Panel 2 (CT, docetaxel 60 mg/m^2 IV), Dose 4): 5 h | Tmax (human, iv, 60 mg/m2, Tmax, 225 mg/day, Panel 2 (CT, docetaxel 60 mg/m^2 IV), Dose 1): 2 h | Tmax (human, iv, 60 mg/m2, Tmax, 225 mg/day, Panel 2 (CT, docetaxel 60 mg/m^2 IV), Dose 4): 3 h | half-life (human, iv, 60 mg/m2, t1/2, 100 mg/day, Panel 2 (CT, docetaxel 60 mg/m^2 IV), Dose 4): 13.5 ± 10.6 h | half-life (human, iv, 60 mg/m2, t1/2, 150 mg/day, Panel 2 (CT, docetaxel 60 mg/m^2 IV), Dose 4): 10.1 ± 5 h | half-life (human, iv, 60 mg/m2, t1/2, 225 mg/day, Panel 2 (CT, docetaxel 60 mg/m^2 IV), Dose 4): 9.2 ± 5.1 h | concentration at 12 h (human, iv, 100 mg/day, Panel 2 (CT, docetaxel 60 mg/m^2 IV), Dose 1): 150 ± 120 nM | concentration at 12 h (human, iv, 100 mg/day, Panel 2 (CT, docetaxel 60 mg/m^2 IV), Dose 4): 210 ± 100 nM | concentration at 12 h (human, iv, 150 mg/day, Panel 2 (CT, docetaxel 60 mg/m^2 IV), Dose 1): 330 ± 220 nM | concentration at 12 h (human, iv, 150 mg/day, Panel 2 (CT, docetaxel 60 mg/m^2 IV), Dose 4): 510 ± 370 nM | concentration at 12 h (human, iv, 225 mg/day, Panel 2 (CT, docetaxel 60 mg/m^2 IV), Dose 1): 460 ± 260 nM | concentration at 12 h (human, iv, 225 mg/day, Panel 2 (CT, docetaxel 60 mg/m^2 IV), Dose 4): 660 ± 620 nM | AUC(0-t) (human, oral, 200 mg/day, AUC0-12h, Panel 1 (MT), Dose 1): 17.5 ± 5.6 µM·h | AUC(0-t) (human, oral, 200 mg/day, AUC0-12h, Panel 1 (MT), Dose 4): 31.2 ± 16.3 µM·h | concentration at 12 h (human, oral, 200 mg/day, Panel 1 (MT), Dose 1): 350 ± 50 nM | concentration at 12 h (human, oral, 200 mg/day, Panel 1 (MT), Dose 4): 1920 ± 1910 nM | Cmax (human, oral, 200 mg/day, Cmax, Panel 1 (MT), Dose 1): 3900 ± 700 nM | Cmax (human, oral, 200 mg/day, Cmax, Panel 1 (MT), Dose 4): 4800 ± 1000 nM | Tmax (human, oral, 200 mg/day, Tmax, Panel 1 (MT), Dose 1): 4 h | Tmax (human, oral, 200 mg/day, Tmax, Panel 1 (MT), Dose 4): 4 h | half-life (human, oral, 200 mg/day, t1/2, 200 mg/day, Panel 1 (MT), Dose 4): 9.3 ± 1.2 h | AUC(0-t) (human, oral, 400 mg/day, AUC0-12h, Panel 1 (MT), Dose 1): 27 ± 12.2 µM·h | AUC(0-t) (human, oral, 400 mg/day, AUC0-12h, Panel 1 (MT), Dose 4): 75.7 ± 46.2 µM·h | concentration at 12 h (human, oral, 400 mg/day, Panel 1 (MT), Dose 1): 250 ± 130 nM | concentration at 12 h (human, oral, 400 mg/day, Panel 1 (MT), Dose 4): 2020 ± 1520 nM | Cmax (human, oral, 400 mg/day, Cmax, Panel 1 (MT), Dose 1): 6700 ± 2400 nM | Cmax (human, oral, 400 mg/day, Cmax, Panel 1 (MT), Dose 4): 11000 ± 5300 nM | Tmax (human, oral, 400 mg/day, Tmax, Panel 1 (MT), Dose 1): 2 h | Tmax (human, oral, 400 mg/day, Tmax, Panel 1 (MT), Dose 4): 6 h | half-life (human, oral, 400 mg/day, t1/2, 400 mg/day, Panel 1 (MT), Dose 4): 8.7 ± 6.7 h | AUC(0-t) (human, oral, 800 mg/day, AUC0-12h, Panel 1 (MT), Dose 1): 69 ± 41.9 µM·h | AUC(0-t) (human, oral, 800 mg/day, AUC0-12h, Panel 1 (MT), Dose 4): 95.5 ± 44.9 µM·h | concentration at 12 h (human, oral, 800 mg/day, Panel 1 (MT), Dose 1): 1680 ± 1910 nM | concentration at 12 h (human, oral, 800 mg/day, Panel 1 (MT), Dose 4): 4530 ± 2680 nM | Cmax (human, oral, 800 mg/day, Cmax, Panel 1 (MT), Dose 1): 19500 ± 5500 nM | Cmax (human, oral, 800 mg/day, Cmax, Panel 1 (MT), Dose 4): 20000 ± 11000 nM
